Assay [1] relates to Curvularia lunata. Nature of the assay: Antifungal activity against Cochliobolus lunatus. The class given is functional. A digest of the protocol: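 C. lunatus m118 (wild type). MIC, the lowest concentration preventing visible growth after overnight incubation, determined by the Radford method.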
For assay [2], the system named is Curvularia lunata. Nature of the assay: Antifungal activity against Cochliobolus lunatus at 5 mM assessed as radial growth rate. In kind it is functional. The essentials: (§1)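 C. lunatus m118 on agar plates in triplicate, each inhibitor at 5 mM alone or at 5 mM combined with 0.1 mM benzoic acid. Plates centrally inoculated with 7 mm mycelial disks taken from a 48 h solid culture. Radial growth rate (mm/h) from colony diameter over time. Initial growth inhibition time (h) is the time-axis intercept of the linear growth phase extrapolated to 7 mm diameter.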

Assay [3] has as its system Curvularia lunata. Nature of the assay: Antifungal activity against Cochliobolus lunatus at 0.1 mM assessed as initial growth inhibition time. In kind it is functional. The essentials: as §1
Assay [4] deals with Curvularia lunata. Briefly: Antifungal activity against Cochliobolus lunatus at 5 mM assessed as initial growth inhibition time. The class given is functional. The essentials:
as §1

For assay [5], the system named is Curvularia lunata. Briefly: Antifungal activity against Cochliobolus lunatus at 0.1 mM assessed as radial growth rate. In kind it is functional. A digest of the protocol:
as §1

Assay [6] concerns Curvularia lunata. Briefly: Antifungal activity against Cochliobolus lunatus delta bph at 5 mM assessed as radial growth rate. In kind it is functional. The essentials: (§2)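 Δbph deletion strain of C. lunatus (bph gene replaced by hph, hygromycin-selected) on agar with 5 mM test compound, in triplicate. Plates centrally inoculated with 7 mm mycelial disks from a 48 h culture. Radial growth rate (mm/h) measured; initial growth inhibition time (h) taken as the intercept of the extrapolated linear growth phase at 7 mm.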

Assay [7] has as its system Curvularia lunata. Briefly: Antifungal activity against Cochliobolus lunatus delta bph at 5 mM assessed as initial growth inhibition time. In kind it is functional. The essentials:
as §2

The nature of assay [8]: Inhibition of Cochliobolus lunatus CYP53A15 expressed in Escherichia coli. Details: species or system Curvularia lunata. A digest of the protocol: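 His-tagged CYP53A15 from E. coli C43(DE3), Ni-NTA purified, reconstituted with rabbit liver NADPH-P450 reductase and DLPC in pH 7.4 phosphate. Reaction started with 1 mM NADPH and benzoate. para-Hydroxybenzoate formation quantified by HPLC of quenched reactions over time. Enzyme at 5 µM, inhibitors at 300 and 600 µM. Kinetic constants from simultaneous progress-curve analysis.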

The results in this text go back to ChEMBL document CHEMBL1150428, “CYP53A15 of Cochliobolus lunatus, a target for natural antifungal compounds” (J Med Chem, 2008).

Values after ≈ are worked out from the molar mass of the structure shown.

Usually MIC stands for the least concentration at which growth counts as inhibited. A word on the Ki: it is the equilibrium dissociation constant of an inhibitor or competing ligand from its target.

In turn, `O=C(O)c1ccccc1` [BENZOIC ACID] yielded an MIC against Curvularia lunata [1] of 5 mM (≈ 611 µg/mL). Also, the Activity with Curvularia lunata [2] was 0.22 millimeter/hr; in the assay on Curvularia lunata [3] it was 12 h; in the assay on Curvularia lunata [4], 56 h; in the assay on Curvularia lunata [5], 0.55 millimeter/hr; in the assay with Curvularia lunata [6], 0 millimeter/hr; in the assay with Curvularia lunata [7], over 1800 h.
Take `C/C=C\c1ccc(O)c(OC)c1` [ISOEUGENOL]: the Activity in the assay with Curvularia lunata [2] is 0.29 millimeter/hr; in the assay with Curvularia lunata [4], 56 h; with Curvularia lunata [6], 0 millimeter/hr; with Curvularia lunata [7] it was over 1800 h. In addition, in assay [8], the affinity, expressed as Ki, was 14.2 µM.
Regarding `Cc1ccc(C(C)C)c(O)c1` [THYMOL], in assay [8], the Ki came out at 8.2 µM.
`COc1cc(C=O)ccc1O` [VANILLIN]: the Activity in the assay on Curvularia lunata [2] came out at 0.55 millimeter/hr; in the assay on Curvularia lunata [4], 12 h. The Ki in assay [8] turned out to be 29.7 µM.
For `C=CCc1ccc(O)c(OC)c1` [EUGENOL], in that order: 0.57 millimeter/hr, 20 h and 26.2 µM.
